Active and inactive are the calls of the source. The rule behind the calls is not given here. Where a SMILES comes first, the peptide text is derived from it. The star is where a group is joined. Cbz = O=C(OCc1ccccc1)*
Experiments:
[1] = molecular target: T1, Mitogen-activated protein kinase 14 (Homo sapiens, UniProt Q16539); assay: Inhibition of recombinant human p38alpha expressed in Escherichia coli assessed as residual activity at 10 uM (reference value: 100 +/- 0.1%)
How it was run: (§1)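 Single-point kinase screen at 10 μM, in duplicate; ALK5 as human GST-fusion from baculovirus/Sf9, p38α as untagged human protein from E. coli; residual activity relative to DMSO vehicle, mean ± SD of two independent experiments.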

[2] = molecular target: T2, TGF-beta receptor type-1 (Homo sapiens) (UniProt P36897); assay: Inhibition of recombinant GST-tagged human ALK5 expressed in baculovirus infected Sf9 insect cells assessed as residual activity at 10 uM; how it was run: as §1
T2 sequence (whole entry): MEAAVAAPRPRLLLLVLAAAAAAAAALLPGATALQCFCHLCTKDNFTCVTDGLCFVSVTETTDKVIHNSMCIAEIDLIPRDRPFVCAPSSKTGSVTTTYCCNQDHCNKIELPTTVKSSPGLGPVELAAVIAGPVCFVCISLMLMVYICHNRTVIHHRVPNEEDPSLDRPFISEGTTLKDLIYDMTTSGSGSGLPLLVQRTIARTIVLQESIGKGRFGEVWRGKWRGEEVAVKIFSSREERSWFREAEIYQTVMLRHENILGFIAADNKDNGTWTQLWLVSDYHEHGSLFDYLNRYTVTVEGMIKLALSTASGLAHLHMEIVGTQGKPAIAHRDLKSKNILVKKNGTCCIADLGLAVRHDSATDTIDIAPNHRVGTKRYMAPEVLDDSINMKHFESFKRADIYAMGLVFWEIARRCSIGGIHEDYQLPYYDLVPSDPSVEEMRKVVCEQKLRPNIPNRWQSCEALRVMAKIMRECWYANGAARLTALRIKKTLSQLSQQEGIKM

[3] = molecular target: T1, Mitogen-activated protein kinase 14; assay: Inhibition of recombinant human p38alpha expressed in Escherichia coli
How it was run: (§2)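 IC50 determination against ALK5 (human GST-fusion, Sf9 baculovirus) and p38α (untagged human, E. coli); values averaged from three independent experiments run in triplicate.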

TGF-beta receptor type-1 = molecular target: T3, TGF-beta receptor type-1 (Homo sapiens, UniProt P36897); assay: Inhibition of recombinant GST-tagged human ALK5 expressed in baculovirus infected Sf9 insect cells; how it was run: as §2
T3 sequence (P36897 whole entry): T2 sequence (whole entry)

HCT-116 [4] = assay: Inhibition of TNFalpha-induced HIF1alpha expression in human HCT116 cells at 50 uM by Western blot analysis; format: functional, cell-based
How it was run: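 HCT116 exposed to TNF 10 ng/mL for 24 h with graded concentrations; total protein blotted for HIF-1α, Topo-I reprobe as loading control.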

HCT-116 [5] = assay: Induction of apoptosis in human HCT116 cells assessed as viable cells at 50 uM after 12 hrs by Annexin-V/PI-staining based flow cytometric analysis (reference value: 95.3%); format: functional; details: HCT-116, 12 h, read-out: Activity
HCT-116 [6] = assay: Induction of apoptosis in human HCT116 cells assessed as necrotic cells at 50 uM after 12 hrs by Annexin-V/PI-staining based flow cytometric analysis (reference value: 3.5%); format: functional
HCT-116 [7] = assay: Induction of apoptosis in human HCT116 cells assessed as viable cells at 50 uM preincubated for 12 hrs followed by TNF stimulation and measured after 24 hrs by Annexin-V/PI-staining based flow cytometric analysis (reference value: 92.4%); format: functional; details: read-out: Activity
HCT-116 [8] = assay: Induction of apoptosis in human HCT116 cells assessed as early apoptotic cells at 50 uM preincubated for 12 hrs followed by TNF stimulation and measured after 24 hrs by Annexin-V/PI-staining based flow cytometric analysis (reference value: 2.8%); format: functional
HCT-116 [9] = assay: Induction of apoptosis in human HCT116 cells assessed as late apoptotic cells at 50 uM preincubated for 12 hrs followed by TNF stimulation and measured after 24 hrs by Annexin-V/PI-staining based flow cytometric analysis (reference value: 1.4%); format: functional
HCT-116 [10] = assay: Induction of apoptosis in human HCT116 cells assessed as necrotic cells at 50 uM preincubated for 12 hrs followed by TNF stimulation and measured after 24 hrs by Annexin-V/PI-staining based flow cytometric analysis (reference value: 3.6%); format: functional
HCT-116 [11] = assay: […] of HIF1alpha expression in human HCT116 cells at 10 uM after 30 mins in presence of 1% O2 by Western blot analysis; format: functional, cell-based

T1 sequence (Q16539 whole entry, the tested form may be a part): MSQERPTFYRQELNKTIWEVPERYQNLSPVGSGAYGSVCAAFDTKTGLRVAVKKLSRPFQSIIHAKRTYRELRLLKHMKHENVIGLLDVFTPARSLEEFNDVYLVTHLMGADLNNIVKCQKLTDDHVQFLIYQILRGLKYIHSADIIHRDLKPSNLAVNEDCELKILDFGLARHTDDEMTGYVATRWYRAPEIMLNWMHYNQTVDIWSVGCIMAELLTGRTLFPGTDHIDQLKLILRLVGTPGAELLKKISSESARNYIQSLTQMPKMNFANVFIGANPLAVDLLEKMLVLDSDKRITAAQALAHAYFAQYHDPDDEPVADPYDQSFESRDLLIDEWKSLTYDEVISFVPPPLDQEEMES

SMILES | Activity [1] | Activity [2] | other results
Cc1cccc(-c2nn(CC(=S)Nc3ccccc3)cc2-c2ccnc(-c3ccccc3)c2)n1 | 10% | 11% | IC50 [3]: 536 nM; IC50 (TGF-beta receptor type-1): 1690 nM
Cc1cccc(-c2c(-c3ccnc4ccccc34)cnn2CC(=O)Nc2cccc(C#N)c2)n1 | 51% | 17% | 
Cc1cccc(-c2nn(CC(=O)Nc3ccccc3F)cc2-c2ccnc3ccccc23)n1 | 6% | 0% | 
Cc1cccc(-c2nn(CC(=O)Nc3ccccc3)cc2-c2ccnc3ccccc23)n1 | 10% | 2% | 
Cc1cccc(-c2nn(CC(=S)Nc3ccccc3)cc2-c2ccnc3ccccc23)n1 | 3% | 3% | IC50 [3]: 74 nM; IC50 (TGF-beta receptor type-1): 57 nM
Cc1cccc(-c2nn3c(c2-c2ccnc4ccc(C(N)=O)cc24)CCC3)n1 [GALUNISERTIB] | 4% |  | inhibition (HCT-116 [4]): Active; viability at 50 µM (HCT-116 [5]): 85.2%; Activity (HCT-116 [6]): 8.5%; viability at 50 µM (HCT-116 [7]): 87.7%; Activity (HCT-116 [8]): 3.7%; Activity (HCT-116 [9]): 2.8%; Activity (HCT-116 [10]): 5.7%
Cc1cccc(-c2c(-c3ccnc4ccccc34)cnn2CC(=O)Nc2cccc(F)c2)n1 | 31% | 39% | 
Cc1cccc(-c2nn(CC(=O)Nc3cccc(F)c3)cc2-c2ccnc3ccccc23)n1 | 4% | 0% | 
CC(C)C[C@@H](C=O)NC(=O)[C@H](CC(C)C)NC(=O)[C@H](CC(C)C)NC(=O)OCc1ccccc1 (Cbz-Leu-Leu-Leu-aldehyde) |  |  | Activity (HCT-116 [11]): Active
Cc1cccc(-c2nn(CC(=S)Nc3cccc(F)c3)cc2-c2ccnc3ccccc23)n1 | 3% | 2% | IC50 [3]: 63 nM; IC50 (TGF-beta receptor type-1): 43 nM
Cc1cccc(-c2nn(CC(=O)Nc3cccc(C#N)c3)cc2-c2ccnc3ccccc23)n1 | 6% | 1% | 

Second part, led by results:

Activity [1] | Activity [2] | SMILES | other results
81% | 93% | Cc1cccc(-c2c(-c3ccnc(-c4ccccc4)c3)cnn2CC(=O)Nc2cccc(F)c2)n1 | 
24% | 71% | Cc1cccc(-c2c(-c3ccnc4ccccc34)cnn2CC(=O)Nc2ccccc2)n1 | 
24% | 18% | Cc1cccc(-c2nn(CC(=O)Nc3cccc(C#N)c3)cc2-c2ccnc(-c3ccccc3)c2)n1 | 
4% | 11% | Cc1cccc(-c2nn(CC(=S)Nc3ccccc3F)cc2-c2ccnc(-c3ccccc3)c2)n1 | IC50 [3]: 487 nM; IC50 (TGF-beta receptor type-1): 2050 nM
9% | 6% | Cc1cccc(-c2nn(CC(=S)Nc3cccc(F)c3)cc2-c2ccnc(-c3ccccc3)c2)n1 | IC50 [3]: 761 nM; IC50 (TGF-beta receptor type-1): 1560 nM
11% | 12% | Cc1cccc(-c2nn(CC(=O)Nc3ccccc3)cc2-c2ccnc(-c3ccccc3)c2)n1 | 
4% | 2% | Cc1cccc(-c2nn(CC(=S)Nc3ccccc3F)cc2-c2ccnc3ccccc23)n1 | IC50 [3]: 68 nM; IC50 (TGF-beta receptor type-1): 53 nM
96% | 102% | Cc1cccc(-c2c(-c3ccnc(-c4ccccc4)c3)cnn2CC(=O)Nc2ccccc2F)n1 | 
66% | 100% | Cc1cccc(-c2c(-c3ccnc(-c4ccccc4)c3)cnn2CC(=O)Nc2ccccc2)n1 | 
135% | 105% | Cc1cccc(-c2c(-c3ccnc(-c4ccccc4)c3)cnn2CC(=O)Nc2cccc(C#N)c2)n1 | 
15% | 12% | Cc1cccc(-c2nn(CC(=S)Nc3cccc(C#N)c3)cc2-c2ccnc(-c3ccccc3)c2)n1 | IC50 [3]: 1150 nM; IC50 (TGF-beta receptor type-1): 2200 nM
14% | 3% | Cc1cccc(-c2nn(CC(=O)Nc3cccc(F)c3)cc2-c2ccnc(-c3ccccc3)c2)n1 | 
20% | 20% | Cc1cccc(-c2nn(CC(=O)Nc3ccccc3F)cc2-c2ccnc(-c3ccccc3)c2)n1 | 
50% | 79% | Cc1cccc(-c2c(-c3ccnc4ccccc34)cnn2CC(=O)Nc2ccccc2F)n1 | 

From ChEMBL document CHEMBL4613227, “Synthesis and evaluation of the HIF-1α inhibitory activity of 3(5)-substituted-4-(quinolin-4-yl)- and 4-(2-phenylpyridin-4-yl)pyrazoles as inhibitors of ALK5” (Bioorg Med Chem Lett, 2020)
